Assay results reported in ChEMBL document CHEMBL1149190, “Generation of new protein kinase inhibitors utilizing cytochrome p450 mutant enzymes for indigoid synthesis” (J Med Chem, 2004).

Assays:
[1] = target: T1, Glycogen synthase kinase-3 (Homo sapiens, UniProt P49840+P49841); assay: (§1) Residual porcine GSK-3-alpha/beta kinase activity with L240C/N297Q mutant cytochrome P450 2A6 extract; assay type: protein assay; design: concentration or dose not given beside the values; conditions: Sus scrofa; target entry is the homologue from another species
T1 sequence (P49840 whole entry, looked up): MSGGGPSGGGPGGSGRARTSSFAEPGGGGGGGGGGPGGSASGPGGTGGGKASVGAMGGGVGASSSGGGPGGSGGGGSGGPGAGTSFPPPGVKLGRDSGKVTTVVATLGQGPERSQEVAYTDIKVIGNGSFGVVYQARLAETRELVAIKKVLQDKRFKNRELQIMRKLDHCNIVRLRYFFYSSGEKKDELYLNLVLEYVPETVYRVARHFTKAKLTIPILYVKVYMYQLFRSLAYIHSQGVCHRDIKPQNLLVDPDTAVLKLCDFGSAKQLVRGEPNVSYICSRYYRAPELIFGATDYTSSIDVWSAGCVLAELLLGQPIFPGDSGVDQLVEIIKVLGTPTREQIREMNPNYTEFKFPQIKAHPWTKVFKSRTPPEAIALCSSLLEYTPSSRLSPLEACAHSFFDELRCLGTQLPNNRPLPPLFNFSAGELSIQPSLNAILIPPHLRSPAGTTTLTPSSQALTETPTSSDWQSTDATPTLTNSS
T1 sequence (P49841 whole entry, looked up): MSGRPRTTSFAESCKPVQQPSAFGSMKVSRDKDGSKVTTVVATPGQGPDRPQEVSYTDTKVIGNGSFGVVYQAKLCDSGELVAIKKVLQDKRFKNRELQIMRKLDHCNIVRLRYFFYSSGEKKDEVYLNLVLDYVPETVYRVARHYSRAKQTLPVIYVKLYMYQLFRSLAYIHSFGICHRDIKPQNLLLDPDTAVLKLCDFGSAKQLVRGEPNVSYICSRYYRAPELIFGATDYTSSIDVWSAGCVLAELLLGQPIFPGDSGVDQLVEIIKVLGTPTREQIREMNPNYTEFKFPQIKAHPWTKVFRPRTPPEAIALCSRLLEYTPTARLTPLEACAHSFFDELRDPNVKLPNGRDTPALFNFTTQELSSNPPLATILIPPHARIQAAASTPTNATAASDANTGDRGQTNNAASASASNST
Summary of the method: (§2)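 E. coli expressing the P450 2A6 variant plus reductase were grown 42 h at 30 °C with the indole added. DMSO extract (0.3 µL) was tested on axin-purified porcine GSK-3α/β with GS-1 peptide in buffer A, 15 µM [γ-33P]ATP, 30 °C. Residual activity given as % of a DMSO control. Means of duplicates.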

[2] = target: T2, Cyclin-dependent kinase 5/CDK5 activator 1 (Homo sapiens) (UniProt Q00535+Q15078); assay: Residual Cyclin-dependent kinase 5-p35nck5a activity with L240C/N297Q mutant cytochrome P450 2A6 extract; assay type: protein-complex assay
T2 sequence (Q00535 whole entry): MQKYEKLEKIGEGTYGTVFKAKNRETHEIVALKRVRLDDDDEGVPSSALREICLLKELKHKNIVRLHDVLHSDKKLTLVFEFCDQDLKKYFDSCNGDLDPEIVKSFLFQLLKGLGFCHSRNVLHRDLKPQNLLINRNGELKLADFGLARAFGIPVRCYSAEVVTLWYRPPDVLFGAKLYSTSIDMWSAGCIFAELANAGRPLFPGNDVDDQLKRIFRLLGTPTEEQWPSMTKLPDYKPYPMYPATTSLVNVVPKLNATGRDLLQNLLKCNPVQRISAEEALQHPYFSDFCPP
T2 sequence (Q15078 99-307 partner limits assumed): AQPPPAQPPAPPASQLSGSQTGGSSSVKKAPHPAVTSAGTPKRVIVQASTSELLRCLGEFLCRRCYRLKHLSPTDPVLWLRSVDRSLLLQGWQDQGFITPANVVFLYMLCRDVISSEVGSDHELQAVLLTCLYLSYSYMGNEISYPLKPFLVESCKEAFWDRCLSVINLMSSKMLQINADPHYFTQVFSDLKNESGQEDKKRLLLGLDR
Summary of the method: (§3)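 The indole was fed to E. coli expressing the P450 2A6 variant with NADPH-P450 reductase, grown 42 h at 30 °C. Extract in DMSO (0.3 µL) was added to the CDK5/p25 histone H1 assay: buffer C, 15 µM [γ-33P]ATP, 30 °C. Residual activity given as % of a DMSO-only control. Means of duplicates.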

[3] = target: T1, Glycogen synthase kinase-3; assay: (§4) Residual porcine GSK-3-alpha/beta kinase activity with L240C mutant cytochrome P450 2A6 extract; assay type: protein assay; conditions: Sus scrofa; target entry is the homologue from another species; summary of the method: as §2
[4] = target: T1, Glycogen synthase kinase-3; assay: as §1; assay type: protein assay; conditions: Sus scrofa; target entry is the homologue from another species; summary of the method: as §2
[5] = target: T2, Cyclin-dependent kinase 5/CDK5 activator 1 (Homo sapiens); assay: Residual Cyclin-dependent kinase 5-p35nck5a activity with L240C-mutant cytochrome P450 2A6 extract; assay type: protein-complex assay
[6] = target: T1, Glycogen synthase kinase-3; assay: Inhibition of porcine GSK-3-alpha/beta kinase; assay type: protein assay, Sus scrofa; conditions: target entry is the homologue from another species
Summary of the method: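 Porcine brain GSK-3α/β, purified on immobilized axin and diluted 1/100 in 1 mg/mL BSA with 10 mM DTT. Substrate GS-1 phosphopeptide in buffer A (Tris-HCl pH 7.5, MgCl2, EGTA, DTT, heparin) with 15 µM [γ-33P]ATP, 30 min at 30 °C. Read by P81 filter binding and scintillation counting. Duplicates; IC50 as % of control activity.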

[7] = target: Cyclin-dependent kinase 5/CDK5 activator 1 (Homo sapiens, UniProt Q00535); assay: Inhibition of Cyclin-dependent kinase 5-p35nck5a; assay type: protein-complex assay
Chain of Cyclin-dependent kinase 5/CDK5 activator 1 (Q00535 whole entry, the tested form may be a part): as the sequence (Q00535 whole entry) above
Chain of Cyclin-dependent kinase 5/CDK5 activator 1 (Q15078 whole entry, further chain, the tested form may be a part): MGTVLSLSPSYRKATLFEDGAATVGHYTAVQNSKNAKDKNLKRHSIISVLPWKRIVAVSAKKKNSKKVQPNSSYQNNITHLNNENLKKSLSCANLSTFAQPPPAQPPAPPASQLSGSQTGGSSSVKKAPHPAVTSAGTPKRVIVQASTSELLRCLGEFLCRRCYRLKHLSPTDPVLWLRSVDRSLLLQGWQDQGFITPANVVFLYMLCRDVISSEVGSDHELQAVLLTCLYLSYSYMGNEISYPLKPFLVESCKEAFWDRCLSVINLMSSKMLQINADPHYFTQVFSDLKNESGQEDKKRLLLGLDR
Summary of the method: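 Recombinant CDK5 and p25 (truncated p35), each expressed in E. coli as a GST fusion and glutathione-agarose purified, mixed in equal amounts. Read by P81 filter capture and scintillation counting. Expressed as % of uninhibited activity. Duplicates; IC50 determined.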

[8] = target: Cyclin-dependent kinase 1/cyclin B (Marthasterias glacialis); assay: Inhibition of Cyclin-dependent kinase 1-cyclin B of M-phase Marthasterias glacialis oocytes
[9] = target: T1, Glycogen synthase kinase-3; assay: as §4; assay type: protein assay; conditions: Sus scrofa; target entry is the homologue from another species; remark: listed apart in the source
Summary of the method: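 GSK-3α/β from porcine brain, purified on immobilized axin and diluted 1/100, assayed in buffer A with GS-1 peptide substrate and 15 µM [γ-33P]ATP for 30 min at 30 °C. Phosphate incorporation read on P81 filters by scintillation counting. Bacterial extract in DMSO added; residual activity given as % of DMSO control, mean of duplicates.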

[10] = target: T2, Cyclin-dependent kinase 5/CDK5 activator 1 (Homo sapiens); assay: Residual Cyclin-dependent kinase 5-p35nck5a activity with wild-type cytochrome P450 2A6 extract; assay type: protein-complex assay; summary of the method: as §3
[11] = target: T1, Glycogen synthase kinase-3; assay: Residual porcine GSK-3-alpha/beta kinase activity with wild-type cytochrome P450 2A6 extract; assay type: protein assay; conditions: Sus scrofa, target entry is the homologue from another species; summary of the method: as §2

Structure (SMILES): c1cnc2[nH]ccc2c1
- residual activity [1]: 89%
- residual activity [2]: 103%

Structure (SMILES): Brc1ccc2[nH]ccc2c1
- residual activity [3]: 22%
- residual activity [2]: 56%
- residual activity [4]: 25%
- residual activity [5]: 44%

Structure (SMILES): Cc1ccc2c(c1)C(=O)C(c1c(O)[nH]c3ccccc13)=N2
- IC50 [6]: 550 nM
- IC50 [7]: 1900 nM

Structure (SMILES): COc1cc2cc[nH]c2cc1OC
- residual activity [1]: 62%
- residual activity [2]: 80%

Structure (SMILES): COc1ccc2c(c1)C(=O)C(c1[nH]c3ccc(OC)cc3c1O)=N2
- IC50 [6]: 6000 nM
- IC50 [8]: 1200 nM
- IC50 [7]: 26000 nM

Structure (SMILES): COc1ccc2c(c1)C(=O)C(c1[nH]c3ccccc3c1O)=N2
- IC50 [6]: > 100000 nM
- IC50 [8]: > 100000 nM
- IC50 [7]: > 100000 nM

Structure (SMILES): Cc1ccc2[nH]c(O)c(C3=Nc4ccccc4C3=O)c2c1
- IC50 [6]: 800 nM
- IC50 [7]: 5000 nM

Structure (SMILES): COc1ccc2[nH]ccc2c1
- residual activity [1]: 3%
- residual activity [2]: 3%
- residual activity [5]: 87%
- residual activity [9]: 55%

Structure (SMILES): Cc1ccc2[nH]ccc2c1
- residual activity [1]: 15%
- residual activity [10]: 89%
- residual activity [2]: 19%
- residual activity [11]: 45%

Structure (SMILES): COc1ccc2[nH]c(O)c(C3=Nc4ccccc4C3=O)c2c1
- IC50 [6]: 800 nM
- IC50 [8]: 1500 nM
- IC50 [7]: 1200 nM

Structure (SMILES): COc1ccc2c(c1)C(=O)C(c1c(O)[nH]c3ccc(OC)cc13)=N2
- IC50 [6]: 200 nM
- IC50 [8]: 400 nM
- IC50 [7]: 800 nM

Structure (SMILES): Fc1ccc2cc[nH]c2c1
- residual activity [1]: 87%
- residual activity [2]: 97%

Structure (SMILES): COc1ccc2c(c1)C(=O)C(c1c(O)[nH]c3ccccc13)=N2
- IC50 [6]: 600 nM
- IC50 [8]: 2100 nM
- IC50 [7]: 1200 nM

Structure (SMILES): Nc1ccc2[nH]ccc2c1
- residual activity [1]: 42%
- residual activity [2]: 73%

Structure (SMILES): O=C1Nc2ccccc2/C1=C1/Nc2ccccc2C1=O [INDIRUBIN]
- IC50 [6]: 2500 nM

Structure (SMILES): Clc1cccc2cc[nH]c12
- residual activity [2]: 82%
- residual activity [4]: 110%

Structure (SMILES): O=C1/C(=C2\Nc3ccccc3C2=O)Nc2ccccc21 [INDIGO]
- IC50 [6]: > 100000 nM
- IC50 [7]: > 100000 nM

Structure (SMILES): COC(=O)c1ccc2[nH]ccc2c1
- residual activity [1]: 71%
- residual activity [2]: 99%

Structure (SMILES): O=[N+]([O-])c1ccc2cc[nH]c2c1
- residual activity [2]: 107%
- residual activity ([11]; in the assay text read “cytochrome P450 2A6 L240C/N297Q mutant” for “wild-type cytochrome P450 2A6”): 63%

Structure (SMILES): c1ccc2[nH]ccc2c1
- residual activity [1]: 76%
- residual activity [10]: 78%
- residual activity [2]: 81%
- residual activity [11]: 68%

Structure (SMILES): Cc1cccc2cc[nH]c12
- residual activity [1]: 59%
- residual activity [2]: 90%
